Test results as given in ChEMBL document CHEMBL1629676, “Inhibitory and bactericidal activities of daptomycin, vancomycin, and teicoplanin against methicillin-resistant Staphylococcus aureus isolates collected from 1985 to 2007” (2009).
≈ marks a conversion by molar mass, not a printed value.

Experiments:
Staphylococcus aureus [1] = assay: Antimicrobial activity against methicillin-resistant Staphylococcus aureus assessed as >=3log10 CFU/ml reduction in bacterial growth after 24 to 48 hrs by CLSI method; type: functional
Procedure, shortened: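 MBC per CLSI: entire 0.1 ml from the MIC well and from wells 4 dilutions above the MIC spread on blood agar, dried 20 min, then spread evenly; incubated 35 to 37°C for 24 to 48 h. MBC taken as the lowest dilution giving ≥99.9% (≥3-log10 CFU/ml) reduction versus the growth control count.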

Staphylococcus aureus [2] = assay: Antimicrobial activity against methicillin-resistant Staphylococcus aureus by broth dilution assay; type: functional

CC(=O)N[C@@H]1[C@H](Oc2c3cc4cc2Oc2ccc(cc2Cl)[C@@H](O[C@@H]2O[C@@H](CO)[C@@H](O)[C@H](O)[C@@H]2NC(C)=O)[C@@H]2NC(=O)[C@H](NC(=O)[C@@H]4NC(=O)[C@H]4NC(=O)[C@@H](Cc5ccc(c(Cl)c5)O3)NC(=O)[C@H](N)c3ccc(O)c(c3)Oc3cc(O)cc4c3)c3ccc(O)c(c3)-c3c(O[C@H]4O[C@H](CO)[C@@H](O)[C@@H](O)[C@@H]4O)cc(O)cc3[C@@H](C(=O)O)NC2=O)O[C@@H](CO)[C@@H](O)[C@@H]1O
MBC50 (Staphylococcus aureus [1]): 2 µg/mL (≈ 1.13 µM) | MBC90 (Staphylococcus aureus [1]): 32 µg/mL (≈ 18.1 µM) | MIC50 (Staphylococcus aureus [2]): 1 µg/mL (≈ 0.566 µM) | MIC90 (Staphylococcus aureus [2]): 1 µg/mL (≈ 0.566 µM)

CCCCCCCCCC(=O)N[C@@H](Cc1c[nH]c2ccccc12)C(=O)N[C@H](CC(N)=O)C(=O)N[C@@H](CC(=O)O)C(=O)N[C@@H]1C(=O)NCC(=O)N[C@@H](CCCN)C(=O)N[C@@H](CC(=O)O)C(=O)N[C@H](C)C(=O)N[C@@H](CC(=O)O)C(=O)NCC(=O)N[C@H](CO)C(=O)N[C@@H]([C@H](C)CC(=O)O)C(=O)N[C@@H](CC(=O)c2ccccc2N)C(=O)O[C@@H]1C
MBC50 (Staphylococcus aureus [1]): 0.5 µg/mL (≈ 0.309 µM) | MBC90 (Staphylococcus aureus [1]): 1 µg/mL (≈ 0.617 µM) | MIC50 (Staphylococcus aureus [2]): 0.5 µg/mL (≈ 0.309 µM) | MIC90 (Staphylococcus aureus [2]): 0.5 µg/mL (≈ 0.309 µM)

CN[C@H](CC(C)C)C(=O)N[C@H]1C(=O)N[C@@H](CC(N)=O)C(=O)N[C@H]2C(=O)N[C@H]3C(=O)N[C@H](C(=O)N[C@H](C(=O)O)c4cc(O)cc(O)c4-c4cc3ccc4O)[C@H](O)c3ccc(c(Cl)c3)Oc3cc2cc(c3O[C@@H]2O[C@H](CO)[C@@H](O)[C@H](O)[C@H]2O[C@H]2C[C@](C)(N)[C@H](O)[C@H](C)O2)Oc2ccc(cc2Cl)[C@H]1O [VANCOMYCIN]
MBC50 (Staphylococcus aureus [1]): 1 µg/mL (≈ 0.69 µM) | MBC90 (Staphylococcus aureus [1]): 1 µg/mL (≈ 0.69 µM) | MIC50 (Staphylococcus aureus [2]): 1 µg/mL (≈ 0.69 µM) | MIC90 (Staphylococcus aureus [2]): 1 µg/mL (≈ 0.69 µM)
